# Shown are actives, neighbours in structure and some others; about 2.7% of the full set was active somewhere.
# OXTR potentiate = potentiates the human oxytocin receptor response. P30559. CHO-OTR cells, Fluo-8 calcium fluorescence, potentiator mode; 0% = oxytocin EC15, 100% = EC100. activation, % at 3 µM. 320,000 tested, 0.061% active. AID 2445;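 active = activation above that plate's cutoff, the mean activation of tested compounds plus 3 SD, cut at about 6.6% in these data, passing the limit was not always enough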;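 also: 100% uses oxytocin at 75 nM as the full agonist control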
#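 test system = CHO-OTR cells, human receptor | compound = single-point 3.0 µM | schedule = 6 min compound pre-incubation at room temperature, 100 s kinetic read | signal = Fluo-8 no-wash calcium dye fluorescence, excitation 470-495 nm, emission 515-575 nm | repeats = single well per compound, singlicate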
# OXTR agonist = agonists of human oxytocin receptor; P30559; CHO-OTR cells, Fluo-8 calcium fluorescence; normalized: DMSO 0%, oxytocin 100%; activation, % at 3 µM; 320,000 tested, 0.32% active;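 active = activation above the mean of all tested compounds plus 3 SD, cutoff set per screening run, cut at about 20% in these data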;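 also: peak over basal fluorescence ratio from a 100 s FLIPR kinetic read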
# OX1R antag-1 = human HCRTR1 antagonism; O43613; CHO/OX1R cells, Fluo-8 calcium fluorescence, orexin A; inhibition, % at 5 µM; 330,000 tested, 0.43% active;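 active = inhibition above its plate's threshold, mean inhibition of all tested compounds on the plate plus 3 SD, cut at about 37% in these data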;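 also: 0% = orexin A challenge wells and 100% = SB-334867-A antagonist wells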
# Target sequence (O43613 whole entry, looked up): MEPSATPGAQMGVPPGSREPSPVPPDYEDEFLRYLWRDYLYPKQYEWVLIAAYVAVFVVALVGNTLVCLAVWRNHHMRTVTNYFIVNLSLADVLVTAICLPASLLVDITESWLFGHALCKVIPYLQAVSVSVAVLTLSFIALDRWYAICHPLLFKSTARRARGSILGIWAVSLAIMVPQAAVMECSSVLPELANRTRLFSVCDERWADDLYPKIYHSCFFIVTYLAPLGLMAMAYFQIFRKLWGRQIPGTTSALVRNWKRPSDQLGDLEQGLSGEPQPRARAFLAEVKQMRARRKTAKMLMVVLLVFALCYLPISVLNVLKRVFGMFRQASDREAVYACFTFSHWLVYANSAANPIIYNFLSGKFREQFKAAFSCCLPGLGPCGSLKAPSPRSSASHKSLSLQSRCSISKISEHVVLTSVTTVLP
# OX1R antag-2 = OX1R (human) antagonism; inhibition, % at 6.6 µM; OX1R-expressing cells, FRET antagonist read-out; 330,000 tested, 1.8% active; in the data active = inhibition mostly above about 38%, no sharp cut-off; inactive = mostly below about 40%;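 also: 0% = agonist challenge alone and 100% = reference antagonist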
# CHO parental Ca = counter-screen: ATP calcium response change in parental CHO cells. parental CHO-K1, ATP-induced calcium, Fluo-8 fluorescence. inhibition, % at 5.6 µM. 330,000 tested, 0.63% active. AID 463079;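 active = inhibition above that plate's mean sample inhibition plus 3 SD, cut at about 26% in these data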;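 also: 0% = ATP-challenged DMSO wells and 100% = DMSO wells without ATP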
#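 Test system: untransfected parental CHO cell line; also added: ATP stimulus; dosing: 5.6 µM, single dose; signal: calcium-sensitive Fluo-8 fluorescence; measure: percent inhibition of ATP-evoked calcium rise, normalized to controls; benchmarks: low control ATP plus DMSO, high control DMSO only; replication: one well per compound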
# V1aR counter = counter-screen for oxytocin receptor agonists: human V1a receptor agonists; P37288; CHO-V1R cells, Fluo-8 calcium fluorescence, agonist mode; 0% DMSO, 100% 3 nM vasopressin; activation, % at 3 µM; 320,000 tested, 0.25% active;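 active = activation above the mean activation of all tested compounds plus 3 SD, per screening run, cut at about 20% in these data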;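 also: signal is peak over basal fluorescence ratio across a 100 second FLIPR read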
# An asterisk follows results filed as active; . = no result given.
SMILES,OXTR potentiate,OXTR agonist,OX1R antag-1,OX1R antag-2,CHO parental Ca,V1aR counter
CN(CC(=O)Nc1ccccc1C(=O)NC1CC1)Cc1cccs1,-3.8,-0.9,-10.5,4.3,-14.5,-0.5
O=C(Nc1ccc(Cl)c(Cl)c1)Nc1ccccc1NS(=O)(=O)c1cccs1,-14.3,13.3,2.0,66.3,35.0*,12.7
OC(COc1ccccc1)Cn1c2ccccc2c2ccccc21 (centres undefined),3.3,0.4,-7.2,10.7,-3.8,-0.5
COc1ccccc1-c1nc(-c2ccc(Br)o2)no1,-2.9,-1.7,-24.6,55.4*,-15.4,-0.9
COCCCNC(=O)c1cc2c(=O)n3cc(C)ccc3nc2nc1NCC1CCCO1 (centres undefined),-1.6,-1.0,-16.2,104.8*,-12.6,0.9
COc1ccc(CNc2ccc3cn[nH]c3c2)c(OC)c1OC,-5.8,0.9,6.5,36.9*,-6.8,1.1
COc1ccc(S(=O)(=O)Nc2ccc(S(=O)(=O)N3CCCC3)cc2)cc1,-4.9,0.0,-1.8,2.2,-4.4,0.1
O=C(c1sc2cc([N+](=O)[O-])ccc2c1Cl)N1CCOCC1,-4.3,-0.4,-13.3,74.8*,-9.2,0.1
CCN1CCc2c(sc(NC(=O)Nc3ccc(Cl)c(Cl)c3)c2C(N)=O)C1,-12.3,218.6*,99.5*,23.7,93.8*,173.1*
N#CCCN(C(=S)NC(=O)C1CCCCC1)c1ccccc1F,-3.6,0.5,-17.3,2.7,-1.7,1.1
CCN(CC)C(=O)COC(=O)c1ccc(C)c(NC(=O)c2ccco2)c1,-12.0,-1.1,-31.8,4.9,-8.8,0.2
COc1ccccc1C(=O)NC(=O)COC(=O)c1cccc(OC(F)F)c1,2.5,-0.2,-10.1,1.8,-23.6,-0.5
COc1cc2c(cc1OC)CN(C(=S)Nc1ccc(OC(F)F)cc1)CC2,-7.2,17.2,4.0,21.8,45.1*,10.4
O=c1nc(/C=C/c2ccc(-c3ccc(F)cc3)o2)cc(C(F)(F)F)[nH]1,-10.1,9.2,53.1*,13.4,12.5,15.3
Cn1ncc([N+](=O)[O-])c1C(=O)N/N=C/c1cccc([N+](=O)[O-])c1,0.8,0.0,-9.4,54.0*,-4.4,0.1
C=CCCN([C@H](CO)Cc1ccccc1)S(=O)(=O)c1ccccc1Br,.,.,22.9,45.9*,-18.6,.
COc1ccc2oc(=O)c(C(=O)NC3CCCCCC3)cc2c1,-14.5,-1.2,-29.5,6.2,-10.6,-0.9
O=C(CSc1nnc(COc2ccccc2Cl)o1)NC(=O)NCc1ccco1,-2.1,0.6,-2.2,-2.5,-5.0,-0.8
Cn1c(/C(C#N)=C/c2ccc(O)cc2)nc2ccccc21,-4.0,1.6,-19.1,6.1,-16.7,0.1
N#C/C(=C\c1ccc(Sc2ccccc2)o1)c1nc2ccccc2[nH]1,-17.1,2.8,-10.6,53.1,-0.1,5.7
CN(C)/C=C/C(=O)c1cc(N2CCOCC2)ccc1[N+](=O)[O-],-11.8,1.1,-14.1,19.2,0.7,0.2
CC1CCCN(C(=O)CN2C(=O)CSc3ccc(S(=O)(=O)N4CCOCC4)cc32)C1 (centres undefined),1.4,0.3,6.5,-6.5,-7.0,0.6
O=C(Cc1cccs1)N(Cc1cccs1)C1(C(=O)NC2CCCC2)CCCCC1,-19.3,23.9*,-6.5,16.1,-7.3,28.1*
COCCNC(=O)C(c1ccc(F)cc1)N(Cc1ccco1)C(=O)CCC(=O)Nc1nccs1 (centres undefined),-3.1,-1.1,25.9,60.4*,-12.8,0.1
CN(C)NC(=O)c1ccc([N+](=O)[O-])s1,-0.9,2.7,-19.4,66.8*,-9.2,-0.8
